We go through 18 compounds from ChEMBL document CHEMBL1137301 (J Med Chem, 2006).

Assay [1] concerns the target T1, Melatonin receptor type 1A (Homo sapiens, UniProt P48039). Nature of the assay: Displacement of 2-[125I]iodomelatonin from human MT1 receptor expressed in NIH3T3 cells. In kind it is cell-based.
In assay [2] the target is T2, Melatonin receptor type 1B (Homo sapiens, UniProt P49286).
T2 sequence (P49286 whole entry): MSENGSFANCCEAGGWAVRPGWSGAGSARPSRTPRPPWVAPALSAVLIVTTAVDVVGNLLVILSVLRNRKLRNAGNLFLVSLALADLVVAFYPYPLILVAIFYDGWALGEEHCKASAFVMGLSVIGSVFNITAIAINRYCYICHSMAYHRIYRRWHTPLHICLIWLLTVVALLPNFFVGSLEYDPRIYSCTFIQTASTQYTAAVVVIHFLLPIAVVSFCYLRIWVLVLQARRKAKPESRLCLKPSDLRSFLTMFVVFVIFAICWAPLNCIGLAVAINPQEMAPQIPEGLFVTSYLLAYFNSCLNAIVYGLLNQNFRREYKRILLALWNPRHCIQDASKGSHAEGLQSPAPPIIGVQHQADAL
Nature of the assay: Displacement of 2-[125I]iodomelatonin from human MT2 receptor expressed in NIH3T3 cells. The class given is cell-based.

Assay [3] deals with T3, Melatonin receptor type 1B (Homo sapiens) (UniProt P49286).
T3 sequence (whole entry): T2 sequence (P49286 whole entry)
Nature of the assay: Intrinsic activity at human MT2 receptor expressed in NIH3T3 cells assessed as stimulation of [35S]GTP-gamma-S binding relative to MLT. The class given is functional, cell-based. On the technique in general: Binding of GTPγS marks nucleotide exchange on a G protein.

For assay [4], the target named is T1, Melatonin receptor type 1A. Nature of the assay: Intrinsic activity at human MT1 receptor expressed in NIH3T3 cells assessed as stimulation of [35S]GTPgammaS binding relative to MLT. In kind it is functional, cell-based.
Assay [5] has as its target T1, Melatonin receptor type 1A. Nature of the assay: Activity at human MT1 receptor expressed in NIH3T3 cells assessed as inhibition of MLT-stimulated [35S]GTP-gamma-S binding. Conditions: filed as partial agonist. In kind it is functional, cell-based.
Assay [6] deals with T3, Melatonin receptor type 1B (Homo sapiens). Nature of the assay: (§1) Activity at human MT2 receptor expressed in NIH3T3 cells assessed as inhibition of MLT-stimulated [35S]GTPgammaS binding. The class given is functional, cell-based. Put shortly:
(§2)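 Antagonism was measured in [35S]GTPγS binding on human MT2 NIH3T3 membranes (30 min, 30 °C; GDP 50 µM, NaCl 100 mM, MgCl2 3 mM). MLT concentration-response curves were run alone and with antagonist at 1, 10, 100 and 1000 nM.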

Assay [7] has as its target Melatonin receptor (Homo sapiens) (UniProt P48039+P49286). Nature of the assay: Selectivity for human MT2 receptor over MT1 receptor. In kind it is protein assay. Put shortly:
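Incubation was 90 min at 37 °C in 50 mM Tris/HCl, pH 7.4, with nonspecific binding defined by 10 µM MLT. Ki came from IC50 via Cheng-Prusoff, mean of at least three runs in duplicate. The ratio compares MT1 and MT2 Ki.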

Assay [8] deals with T2, Melatonin receptor type 1B. The description is as §1. The class given is functional, cell-based. Conditions: read-out: pA2 (converted). Put shortly:
as §2

Melatonin receptor (Homo sapiens), sequence (P48039 whole entry, looked up, one chain of several): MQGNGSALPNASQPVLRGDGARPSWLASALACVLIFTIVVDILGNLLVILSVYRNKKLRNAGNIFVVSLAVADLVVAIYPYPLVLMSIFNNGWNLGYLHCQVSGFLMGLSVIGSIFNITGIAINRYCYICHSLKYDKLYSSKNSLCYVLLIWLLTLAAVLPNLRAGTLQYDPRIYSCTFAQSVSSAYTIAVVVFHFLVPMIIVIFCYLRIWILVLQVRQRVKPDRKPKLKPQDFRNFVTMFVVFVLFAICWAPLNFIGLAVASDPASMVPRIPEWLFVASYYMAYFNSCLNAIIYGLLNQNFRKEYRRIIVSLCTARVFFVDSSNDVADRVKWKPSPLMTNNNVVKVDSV
T1 sequence (P48039 whole entry): as the sequence (P48039 whole entry, looked up, one chain of several) above

As to `CC(=O)NCC(Cc1ccccc1)c1ccccc1` (configuration not stated), the Ki in assay [1] was 708 nM; in assay [2] it was 417 nM. The Intrinsic activity in assay [3] was -0.43; in assay [4], -0.3.
For `COc1cccc(/C(=C\CNC(=O)C2CCC2)c2ccccc2)c1`, the values for the Ki in assay [1] and in assay [2] were 257 nM and 1.55 nM, respectively. Further, the Intrinsic activity in assay [3] was -0.02; in assay [4], -0.04.
The matching figures for `CC(=O)NC/C(=C\c1ccccc1)c1ccccc1`: 1200 nM, 148 nM, 0.18 and 0.11.
The matching figures for `CCC(=O)NCCc1cccc(Cc2ccccc2)c1`: 389 nM, 661 nM, 0.48 and 0.24.
The like results for `CC(=O)NC/C(=C/c1ccccc1)c1ccccc1` were, in that order, 3630 nM, 525 nM, -0.15 and -0.23.
For the compound `COc1cccc(/C(=C/CNC(C)=O)c2ccccc2)c1`, the Activity result in assay [5] and in assay [6] (filed as partial agonist) was “Partial agonist” each time. The Ki in assay [1] is 2.69 nM; in assay [2], 0.219 nM. Besides, the Intrinsic activity amounted to 0.38 in assay [3] and 0.54 in assay [4].
Regarding `COc1cccc(C(CNC(C)=O)Cc2ccccc2)c1` (configuration not stated), the values for the Ki in assay [1] and in assay [2] were 692 nM and 204 nM, respectively. For the same compound, the Intrinsic activity was -0.18 in assay [3] and -0.23 in assay [4].
The matching figures for `CC(=O)NCC=C(c1ccccc1)c1ccccc1`: 513 nM, 11.5 nM, 0.19 and -0.03.
Consider `COc1cccc(C(CCNC(C)=O)c2ccccc2)c1` (racemic), for which the Ki in assay [1] was 2190 nM; in assay [2], 5.37 nM. The Intrinsic activity is 0.04 in assay [3] and 0.24 in assay [4]. The Selectivity ratio in assay [7] was 407.
As for `COc1cccc(/C(=C/CNC(=O)C2CCC2)c2ccccc2)c1`, the Ki was 93.3 nM in assay [1] and 0.525 nM in assay [2]. Moreover, the Intrinsic activity in assay [3] amounted to 0.13; in assay [4], 0.29. Also, the Selectivity ratio in assay [7] was determined as 178. Further, the Activity entry in assay [6] (filed as antagonist) was “Antagonist”. In addition, in assay [8], the Kb was 0.389 nM.
Regarding `COc1ccc(Cc2ccccc2)c(CCNC(C)=O)c1`, the values for the Ki in assay [1] and in assay [2] were 69.2 nM and 6.03 nM, respectively. Besides, the Intrinsic activity in assay [3] stood at 0.06; in assay [4] it was 0.24.
`COc1cccc(/C(=C\CNC(C)=O)c2ccccc2)c1`: the Ki was 229 nM in assay [1] and 2.51 nM in assay [2]. The Intrinsic activity in assay [3] was determined as 0.3; in assay [4] it was 0.45.
Take `COc1cccc(C(=CCNC(C)=O)c2cccc(OC)c2)c1`: the Activity result in assay [5] and in assay [6] (filed as partial agonist) was “Partial agonist” in each case. Besides, the figures for the Ki in assay [1] and in assay [2] were 58.9 nM and 0.275 nM, respectively. The Intrinsic activity in assay [3] was found to be 0.34; in assay [4], 0.2. In addition, the Selectivity ratio in assay [7] is 214.
For `CCC(=O)NCCC(c1ccccc1)c1cccc(OC)c1` (racemic), the Ki was 363 nM in assay [1] and 5.01 nM in assay [2]. In addition, the results for the Intrinsic activity in assay [3] and in assay [4] were 0.28 and 0.31, respectively.
With `O=C(NCC=C(c1ccccc1)c1ccccc1)C1CCC1`, the figures for the Ki in assay [1] and in assay [2] were 912 nM and 13.2 nM, respectively. The figures for the Intrinsic activity in assay [3] and in assay [4] were -0.2 and -0.18, respectively.
The like results for `CCC(=O)NCC(Cc1ccccc1)c1cccc(OC)c1` (configuration not stated) were, in that order, 525 nM, 191 nM, -0.25 and -0.13.
As for `CC(=O)NCCC(c1ccccc1)c1ccccc1`, the results for the Ki in assay [1] and in assay [2] were 4170 nM and 141 nM, respectively. For the same compound, the Intrinsic activity in assay [3] was -0.23; in assay [4], -0.19.
In the case of `CCCC(=O)NCCC(c1ccccc1)c1cccc(OC)c1` (racemic), the Ki in assay [1] was 550 nM; in assay [2] it was 2.63 nM. Also, the Intrinsic activity was 0.27 in assay [3] and 0.21 in assay [4]. Moreover, in assay [7], the Selectivity ratio turned out to be 209.

The Ki is the dissociation constant of the complex between target and ligand, obtained from inhibition or displacement. Lower therefore signals higher affinity.
